Source: ChEMBL document CHEMBL4152372, “Novel autophagy modulators: Design and synthesis of (+)-epogymnolactam analogues and structure-activity relationship” (Bioorg Med Chem, 2018)
The source made the active and inactive calls. No cut-off for these calls is given here.

Columns and labels:
[1] = tested on: NIH3T3; assay: Induction of autophagy in mouse NIH/3T3 cells assessed as increase in LC3-2 to actin ratio after 4 hrs by immunoblot analysis; assay type: functional, cell-based
Outline: (§1)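 Mouse embryo NIH3T3 fibroblasts seeded at 3.3 × 10^5 cells/ml at 37°C, 5% CO2; after 24 h the medium was changed and compounds added in DMSO at 25, 50 or 100 μM final. Controls were DMSO vehicle and 5 μM rapamycin. After 4 h at 37°C, cells were lysed in RIPA buffer and run on SDS-PAGE. Blots were probed for LC3, p62 and actin, and band signal ratios were quantified. Mean ± SD of triplicate.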

[2] = tested on: NIH3T3; assay: Induction of autophagy in mouse NIH/3T3 cells assessed as upregulation of p62 expression after 4 hrs by immunoblot analysis; assay type: functional, cell-based; outline: as §1
[3] = tested on: NIH3T3; assay: Induction of apoptosis in mouse NIH/3T3 cells assessed as cell shrinkage at 100 uM measured after 4 hrs; assay type: functional, cell-based
[4] = tested on: NIH3T3; assay: Cytotoxicity against mouse NIH/3T3 cells assessed as reduction in cell viability at 25 to 100 uM after 4 hrs by CCK8 assay; assay type: cell-based; settings: nih3t3, 4 h
Outline: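 NIH3T3 cells counted by trypan blue exclusion, set to 0.53 × 10^4 cells/ml, and dosed at 25, 50 or 100 μM final (DMSO 0.1%). After 4 h at 37°C under CO2, CCK-8 reagent was added and incubation continued […]. Viable cells were read as OD450 against the DMSO control, mean ± SD of triplicate.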

[5] = tested on: NIH3T3; assay: Induction of autophagy in mouse NIH/3T3 cells assessed as increase in LC3-2 to LC3-1 ratio after 4 hrs by immunoblot analysis; assay type: functional, cell-based; outline: as §1
[6] = tested on: NIH3T3; assay: Induction of autophagy in mouse NIH/3T3 cells assessed as upregulation of p62 expression at 25 to 100 uM after 4 hrs by immunoblot analysis; assay type: functional, cell-based
Outline: (§2)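 NIH3T3 mouse embryo fibroblasts seeded at 3.3 × 10^5 cells/ml, cultured 24 h at 37°C/5% CO2, medium changed, then given compound in DMSO at final 25, 50, 100 μM for 4 h at 37°C. DMSO vehicle control; 5 μM rapamycin positive control. Cells lysed in RIPA, SDS-PAGE immunoblot for LC3, SQSTM1/p62, actin; band signals quantified as relative ratios. Mean ± SD of triplicates.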

[7] = tested on: NIH3T3; assay: Inhibition of autophagy in mouse NIH/3T3 cells assessed as decrease in LC3-2 to LC3-1 ratio after 4 hrs by immunoblot analysis; assay type: functional, cell-based; outline: as §2
[8] = tested on: NIH3T3; assay: Induction of apoptosis in mouse NIH/3T3 cells assessed as cell shrinkage at 50 to 100 uM measured after 4 hrs; assay type: functional, cell-based
[9] = tested on: NIH3T3; assay: Inhibition of autophagy in mouse NIH/3T3 cells assessed as decrease in LC3-2 to actin ratio after 4 hrs by immunoblot analysis; assay type: functional, cell-based; outline: as §2
[10] = tested on: NIH3T3; assay: Induction of autophagy in mouse NIH/3T3 cells assessed as increase in LC3-2 to LC3-1 ratio at 25 to 100 uM after 4 hrs by immunoblot analysis; assay type: functional, cell-based; outline: as §1
[11] = tested on: NIH3T3; assay: Induction of autophagy in mouse NIH/3T3 cells assessed as increase in LC3-2 to actin ratio at 25 to 100 uM after 4 hrs by immunoblot analysis; assay type: functional, cell-based; outline: as §1
[12] = tested on: NIH3T3; assay: Induction of autophagy in mouse NIH/3T3 cells assessed as upregulation of p62 expression after 6 hrs by immunoblot analysis; assay type: functional, cell-based
[13] = tested on: NIH3T3; assay: Modulation of autophagy in mouse NIH/3T3 cells assessed as effect on p62 expression at 25 to 100 uM after 4 hrs by immunoblot analysis; assay type: functional, cell-based; outline: as §1
[14] = tested on: NIH3T3; assay: Modulation of autophagy in mouse NIH/3T3 cells assessed as effect on LC3-2 to LC3-1 ratio at 25 to 100 uM after 4 hrs by immunoblot analysis; assay type: functional, cell-based; outline: as §1
[15] = tested on: NIH3T3; assay: Modulation of autophagy in mouse NIH/3T3 cells assessed as effect on LC3-2 to actin ratio at 25 to 100 uM after 4 hrs by immunoblot analysis; assay type: functional, cell-based; outline: as §1

SMILES: CCCCCCC(=O)[C@H]1O[C@H]1C(N)=O
- Activity [1]: Dose-dependent effect
- Activity [2]: Dose-dependent effect
- Activity [3]: Active
- Activity [4]: Toxic
- Activity [5]: Dose-dependent effect

SMILES: CCCCCCCCC(=O)[C@H]1O[C@H]1C(N)=O
- Activity [4]: Toxic
- Activity [6]: Active
- inhibition [7]: Dose-dependent effect
- Activity [8]: Active
- inhibition [9]: Dose-dependent effect

SMILES: CCCCC(=O)[C@H]1O[C@H]1C(=O)N(C)C
- Activity [10]: inactive
- Activity [11]: inactive

SMILES: CCCCC1(O)NC(=O)[C@H]2O[C@H]21 (stereo partly drawn)
- Activity [10]: inactive
- Activity [11]: inactive

SMILES: CCCCC(=O)CCC(N)=O
- Activity [10]: inactive
- Activity [11]: inactive

SMILES: C/C=C/C/C=C/CCC(=O)[C@H]1O[C@H]1C(N)=O [CERULENIN]
- Activity [4]: Toxic
- Activity [6]: Active
- inhibition [7]: Dose-dependent effect
- inhibition [9]: Dose-dependent effect

SMILES: CCCC[C@@]1(O)NC(=O)[C@@H]2O[C@@H]21
- Activity [4]: Toxic
- Activity [12]: Active
- Activity [10]: Active
- Activity [8]: inactive
- Activity [11]: Active
- Activity [13]: inactive

SMILES: CCCC[C@]1(OC)NC(=O)[C@@H]2O[C@@H]21
- Activity [10]: inactive
- Activity [11]: inactive

SMILES: CCCCCCCCCCC(=O)[C@H]1O[C@H]1C(N)=O
- Activity [4]: Toxic
- Activity [14]: inactive
- Activity [15]: inactive

SMILES: CCCC[C@@H](O)[C@H]1O[C@H]1C(N)=O
- Activity [10]: inactive
- Activity [11]: inactive
